Measurements reported in ChEMBL document CHEMBL4619796, “Discovery of 3-Quinazolin-4(3H)-on-3-yl-2,N-dimethylpropanamides as Orally Active and Selective PI3Kα Inhibitors” (ACS Med Chem Lett, 2020).
Active and inactive are the calls of the source. No cut-off for these calls is given here.

Key:
Homo sapiens [1] = species on record: Homo sapiens; assay: (§1) Selectivity ratio of IC50 for PI3Kbeta (unknown origin) using PIP2:3PS peptide as substrate preincubated for 15 mins followed by ATP addition at Km concentration and further incubated for 120 mins by ADP-Glo assay to IC50 for PI3Kalpha (unknown origin) using PIP2:3PS peptide as substrate preincubated for 15 mins followed by ATP addition at Km concentration and further incubated for 150 mins by ADP-Glo assay
Homo sapiens [2] = species on record: Homo sapiens; assay: as §1, with “PI3Kgamma” for “PI3Kbeta”
Homo sapiens [3] = species on record: Homo sapiens; assay: as §1, with “PI3Kdelta” for “PI3Kbeta”
[4] = Inhibition of PI3K in human MCF7 cells assessed as reduction in AKT phosphorylation at residue S473 incubated for 2 hrs followed by insulin addition by ELISA; type: cell-based; details: MCF7, 2 h
[5] = molecular target: Phosphatidylinositol 4,5-bisphosphate 3-kinase catalytic subunit alpha isoform (Homo sapiens, UniProt P42336); assay: Inhibition of PI3Kalpha (unknown origin) using PIP2:3PS peptide as substrate preincubated for 15 mins followed by ATP addition at Km concentration and further incubated for 150 mins by ADP-Glo assay
Phosphatidylinositol 4,5-bisphosphate 3-kinase catalytic subunit alpha isoform, sequence (P42336 whole entry, canonical isoform): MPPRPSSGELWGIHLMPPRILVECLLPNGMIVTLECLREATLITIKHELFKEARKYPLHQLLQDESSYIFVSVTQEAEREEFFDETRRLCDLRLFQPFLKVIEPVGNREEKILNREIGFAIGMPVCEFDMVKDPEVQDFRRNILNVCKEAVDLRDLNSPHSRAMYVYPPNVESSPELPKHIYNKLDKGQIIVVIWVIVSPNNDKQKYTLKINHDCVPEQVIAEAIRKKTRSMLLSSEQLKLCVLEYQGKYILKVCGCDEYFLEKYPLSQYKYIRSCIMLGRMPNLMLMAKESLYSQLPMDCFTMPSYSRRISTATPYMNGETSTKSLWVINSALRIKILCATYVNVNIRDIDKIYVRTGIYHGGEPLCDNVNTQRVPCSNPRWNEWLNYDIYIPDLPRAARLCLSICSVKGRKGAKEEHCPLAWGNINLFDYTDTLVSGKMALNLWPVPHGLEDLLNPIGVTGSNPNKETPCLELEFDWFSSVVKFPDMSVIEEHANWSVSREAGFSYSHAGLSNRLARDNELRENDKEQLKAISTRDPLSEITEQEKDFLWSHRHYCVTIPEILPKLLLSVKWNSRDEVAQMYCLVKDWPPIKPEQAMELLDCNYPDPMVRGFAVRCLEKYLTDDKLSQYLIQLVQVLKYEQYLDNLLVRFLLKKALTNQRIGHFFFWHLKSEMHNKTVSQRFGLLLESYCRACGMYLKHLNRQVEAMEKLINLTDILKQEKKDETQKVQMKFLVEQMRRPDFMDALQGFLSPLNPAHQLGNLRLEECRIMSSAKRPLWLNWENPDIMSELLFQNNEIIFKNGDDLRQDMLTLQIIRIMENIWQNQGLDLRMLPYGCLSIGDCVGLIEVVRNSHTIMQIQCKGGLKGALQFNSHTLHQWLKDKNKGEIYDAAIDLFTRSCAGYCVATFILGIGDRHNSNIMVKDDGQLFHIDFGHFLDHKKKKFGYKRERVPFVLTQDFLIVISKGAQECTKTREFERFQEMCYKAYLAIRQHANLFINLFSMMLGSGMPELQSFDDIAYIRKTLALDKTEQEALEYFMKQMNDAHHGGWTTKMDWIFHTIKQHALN

[6] = Oral bioavailability in BALB/c mouse at 10 mg/kg by HPLC analysis; type: ADME, organism-based; details: in vivo
[7] = Cmax in BALB/c mouse at 10 mg/kg, po by HPLC analysis; type: ADME, organism-based; set-up: dose 10 mg/kg, route oral; details: in vivo
SK-OV-3 = assay: Antitumor activity against human SKOV3 cells xenografted in BALB/c nude mouse assessed as tumor growth inhibition at 10 to 100 mg/kg, po via gavage administered once daily and measured after 28 days by caliper method; type: functional, organism-based
Summary of the method: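 SKOV-3 ovarian carcinoma subcutaneous xenografts in mice. Oral gavage once daily for 28 days at 10, 30 and 100 mg kg–1 day–1. Read-out is tumor growth inhibition.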

[8] = Clearance in BALB/c mouse at 1 mg/kg, […] by HPLC analysis; type: ADME, organism-based; details: in vivo
[9] = Dose normalized AUC (0 to last) in BALB/c mouse at 10 mg/kg, po by HPLC analysis; type: ADME, organism-based; details: in vivo
BT-474 [10] = assay: Antitumor activity against PI3KCA mutant human BT474 cells xenografted in BALB/c nude mouse assessed as tumor growth inhibition at 10 to 20 mg/kg, po administered once daily for 21 days by caliper method; type: functional, organism-based
Summary of the method: (§2)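 BT-474 (PIK3CA mutant human breast ductal carcinoma) subcutaneous xenografts in Balb/c nude mice. Oral dosing once daily for 21 days. Vehicle 0.5% MC + 0.2% Tween 80. Read-out is tumor growth inhibition.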

[11] = Toxicity in BALB/c nude mouse xenografted with PI3KCA mutant human BT474 cells at 30 mg/kg, po administered once daily; type: organism-based, BT-474; details: in vivo
Summary of the method: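 Balb/c nude mice bearing BT-474 subcutaneous xenografts. Oral dosing at 30 mg/kg once daily.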

BT-474 [12] = assay: Antitumor activity against PI3KCA mutant human BT474 cells xenografted in BALB/c nude mouse assessed as tumor growth inhibition at 30 mg/kg, po administered once daily for 21 days by caliper method relative to control; type: functional; details: BT-474, po, 504 h, read-out: TGI; summary of the method: as §2
BT-474 [13] = assay: Antitumor activity against PI3KCA mutant human BT474 cells xenografted in BALB/c nude mouse assessed as tumor growth inhibition at 30 mg/kg, po administered once daily and measured after 30 days by caliper method relative to control; type: functional; details: BT-474, po, 720 h, read-out: TGI

Ratio IC50 (Homo sapiens [1]) | Ratio IC50 (Homo sapiens [2]) | Ratio IC50 (Homo sapiens [3]) | IC50 [4] [nM] | IC50 [5] [nM] | bioavailability [6] [%] | Cmax [7] [µM] | CL/F [8] [mL/min/kg] | AUClast/dose [9] | Compound | TGI (SK-OV-3) | TGI (BT-474 [10]) | Activity [11] | inhibition in vivo at 30 mg/kg (BT-474 [12]) [%] | inhibition in vivo at 30 mg/kg (BT-474 [13]) [%]
107 | 9.87 | 3.41 | 56.1 | 5.5 | – | – | – | – | COc1ncc(-c2ccc3ncn(C[C@@H](C)C(=O)NCC(F)(F)F)c(=O)c3c2)cc1NS(=O)(=O)c1ccc(F)cc1Cl | – | – | – | – | –
> 334 | 12.5 | 17.9 | > 1000 | 30 | – | – | – | – | CNC(=O)[C@H](C)Cn1cnc2ccc(-c3cnc(CO)c(NS(=O)(=O)c4ccc(F)cc4Cl)c3)cc2c1=O | – | – | – | – | –
83.2 | 7.38 | 5.03 | 17.1 | 2 | 56.2 | 4.45 | 9.8 | 1631 nM.hr/(mg/kg) | COc1ncc(-c2ccc3ncn(C[C@@H](C)C(N)=O)c(=O)c3c2)cc1NS(=O)(=O)c1ccc(F)cc1Cl | inactive | – | – | – | –
14.4 | 3.61 | 0.35 | 39.9 | – | – | – | – | – | COc1ncc(-c2ccc3ncn(CC4(C(N)=O)CC4)c(=O)c3c2)cc1NS(=O)(=O)c1ccc(F)cc1Cl | – | – | – | – | –
175 | 8.87 | 11.6 | 0.45 | 1.1 | – | 24 | – | 5700 nM·h | CNC(=O)[C@H](C)Cn1cnc2ccc(-c3cnc(OC)c(NS(=O)(=O)c4cccc(Cl)c4Cl)c3)cc2c1=O | – | inactive | Toxic | – | –
162 | 7.41 | 7.61 | 67.4 | 2.5 | – | – | – | – | COc1ncc(-c2ccc3ncn(C[C@@H](C)C(=O)NCCF)c(=O)c3c2)cc1NS(=O)(=O)c1ccc(F)cc1Cl | – | – | – | – | –
259 | 7.92 | 3.11 | 373 | 19.6 | – | – | – | – | CCC(CC)NC(=O)[C@H](C)Cn1cnc2ccc(-c3cnc(OC)c(NS(=O)(=O)c4ccc(F)cc4Cl)c3)cc2c1=O | – | – | – | – | –
186 | 3.27 | 2.12 | 80.4 | 8.4 | – | 4.73 | – | 302 nM·h | COc1ncc(-c2ccc3ncn(C[C@@H](C)C(=O)NC4CCC4)c(=O)c3c2)cc1NS(=O)(=O)c1ccc(F)cc1Cl | – | – | – | – | –
155 | 10.4 | 5.79 | 87.1 | 4.4 | 9 | 24.7 | 9 | 2020 nM·h | CNC(=O)[C@H](C)Cn1cnc2ccc(-c3cnc(OC)c(NS(=O)(=O)c4cccc(C(F)(F)F)c4)c3)cc2c1=O | – | – | – | 41.1 | –
187 | 6.28 | 5.63 | 40.5 | 3.5 | – | – | – | – | CCNC(=O)[C@H](C)Cn1cnc2ccc(-c3cnc(OC)c(NS(=O)(=O)c4ccc(F)cc4Cl)c3)cc2c1=O | – | – | – | – | –
424 | 6.38 | 3.03 | 81.1 | 8 | – | – | – | – | COc1ncc(-c2ccc3ncn(C[C@@H](C)C(=O)NCC(C)C)c(=O)c3c2)cc1NS(=O)(=O)c1ccc(F)cc1Cl | – | – | – | – | –
131 | 10.8 | 5.38 | 13.4 | 2.1 | – | 37 | – | 6260 nM·h | CNC(=O)[C@H](C)Cn1cnc2ccc(-c3cnc(OC)c(NS(=O)(=O)c4ccc(Cl)cc4Cl)c3)cc2c1=O | – | inactive | Toxic | – | –
33.9 | 7.39 | 4.75 | 134 | – | – | – | – | – | COc1ncc(-c2ccc3ncn(CC(N)C(N)=O)c(=O)c3c2)cc1NS(=O)(=O)c1ccc(F)cc1Cl (racemic) | – | – | – | – | –
406 | 21 | 17 | 397 | 3 | – | – | – | – | CNC(=O)[C@H](C)Cn1cnc2ccc(-c3cnc(C)c(NS(=O)(=O)c4ccc(F)cc4Cl)c3)cc2c1=O | – | – | – | – | –
229 | 9.22 | 6.06 | 72 | 4.9 | – | 9.13 | – | 723 nM.hr/(mg/kg) | COCCNC(=O)[C@H](C)Cn1cnc2ccc(-c3cnc(OC)c(NS(=O)(=O)c4ccc(F)cc4Cl)c3)cc2c1=O | – | – | – | – | –
151 | 6.34 | 6.8 | 339 | 1.7 | – | – | – | – | COc1ncc(-c2ccc3ncn(C[C@@H](C)C(=O)NCCO)c(=O)c3c2)cc1NS(=O)(=O)c1ccc(F)cc1Cl | – | – | – | – | –
59 | 3.94 | 3.34 | 16.8 | 1.2 | – | – | – | – | COc1ncc(-c2ccc3ncn(CCC(N)=O)c(=O)c3c2)cc1NS(=O)(=O)c1ccc(F)cc1Cl | – | – | – | – | –
309 | 14.4 | 13.8 | 347 | 6 | – | – | – | – | CCc1ncc(-c2ccc3ncn(C[C@@H](C)C(=O)NC)c(=O)c3c2)cc1NS(=O)(=O)c1ccc(F)cc1Cl | – | – | – | – | –
115 | 11.7 | 2.08 | 10.9 | 0.5 | – | – | – | – | CNC(=O)[C@H](C)Cn1cnc2ccc(-c3cnc(OC)c(NS(=O)(=O)c4sc(C)nc4C)c3)cc2c1=O | – | – | – | – | –
106 | 12.3 | 9.16 | 19 | 3.4 | – | 5 | – | 1370 nM·h | CNC(=O)[C@H](C)Cn1cnc2ccc(-c3cnc(OC)c(NS(=O)(=O)c4ccc(F)cc4)c3)cc2c1=O | – | – | – | – | –
224 | 5.44 | 2.61 | 170 | 2.7 | – | – | – | – | COc1ncc(-c2ccc3ncn(C[C@@H](C)C(=O)NC4CC4)c(=O)c3c2)cc1NS(=O)(=O)c1ccc(F)cc1Cl | – | – | – | – | –
130 | 7.4 | 3.4 | 188 | 0.5 | – | – | – | – | COc1ncc(-c2ccc3ncc(NC(=O)N4CCC[C@H]4C(N)=O)c(=O)n3c2)cc1NS(=O)(=O)c1ccc(F)cc1Cl | – | – | – | – | –
109 | 17.3 | 19.4 | – | 20.8 | – | – | – | – | CNC(=O)[C@H](C)Cn1cnc2ccc(-c3cnc(OC)c(NS(=O)(=O)c4cc(C(F)(F)F)cc(C(F)(F)F)c4)c3)cc2c1=O | – | – | – | – | –
107 | 9.87 | 3.41 | 61.5 | 6.9 | – | – | – | – | COc1ncc(-c2ccc3ncn(C[C@@H](C)C(=O)NC(C)C)c(=O)c3c2)cc1NS(=O)(=O)c1ccc(F)cc1Cl | – | – | – | – | –
– | – | – | – | – | – | – | – | – | Cc1nc(NC(=O)N2CCC[C@H]2C(N)=O)sc1-c1ccnc(C(C)(C)C(F)(F)F)c1 [ALPELISIB] | – | – | – | – | 80.2
